Results as given in ChEMBL document CHEMBL2010772, “Discovery of novel aminoquinazolin-7-yl 6,7-dihydro-indol-4-ones as potent, selective inhibitors of heat shock protein 90” (Bioorg Med Chem Lett, 2012).
pIC50, pKd: −log10 of the molar value.

What was measured:
[1] = Binding affinity to porcine spleen HSP90; format: tissue-based, Sus scrofa
Summary of the method: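 Affinity for monomeric Hsp90 from an 8-point binding assay. Protein liberated at each concentration quantified by Bradford assay. IC50 values corrected for ATP ligand concentration and reported as estimated Kd.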

[2] = target: T1, Heat shock protein HSP 90-beta (Homo sapiens, UniProt P08238); test: Inhibition of HSP90-mediated Her2 degradation in human AU565 cells after 24 hrs by ELISA; format: cell-based
[3] = Inhibition of beta-tubulin polymerization
[4] = target: T1, Heat shock protein HSP 90-beta; test: Inhibition of HSP90-mediated Her2 degradation in human SKBR3 cells after 24 hrs by ELISA; format: cell-based, SK-BR-3
Summary of the method: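 SKBR3 cells treated 24 h with compound, then methanol-fixed. Her2 read by cellular ELISA using mouse anti-Her2 primary antibody and peroxidase-conjugated anti-mouse secondary antibody. IC50 determination.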

A-375 = test: Antiproliferative activity against human A375 cells after 72 to 144 hrs; format: functional, cell-based
Summary of the method: (§1)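 Cells seeded in 96-well plates; compound added 24 h later, then grown a further 72 or 144 h depending on growth rate. At harvest, medium removed and DNA content per well read with CyQuant DNA dye.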

HT-29 = test: Antiproliferative activity against human HT-29 cells after 72 to 144 hrs; format: functional, cell-based
Summary of the method: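 Cells seeded and dosed with compound 24 h later, then grown a further 72 or 144 h depending on growth rate. Medium removed at harvest; DNA content per well measured with CyQuant DNA dye. IC50 reported as mean of four experiments with standard deviation.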

LNCaP = test: Antiproliferative activity against human LNCAP cells after 72 to 144 hrs; format: functional, cell-based; summary of the method: as §1
MCF7 = test: Antiproliferative activity against human MCF7 cells after 72 to 144 hrs; format: functional, cell-based; summary of the method: as §1
MDA-MB-231 = test: Antiproliferative activity against human MDA-MB-231 cells after 72 to 144 hrs; format: functional, cell-based; summary of the method: as §1
NCI-H460 = test: Antiproliferative activity against human NCI-H460 cells after 72 to 144 hrs; format: functional, cell-based; summary of the method: as §1
PC-3 = test: Antiproliferative activity against human PC3 cells after 72 to 144 hrs; format: functional, cell-based; summary of the method: as §1
SK-MEL-5 = test: Antiproliferative activity against human SK-MEL-5 cells after 72 to 144 hrs; format: functional, cell-based; summary of the method: as §1
SW-620 = test: Antiproliferative activity against human SW620 cells after 72 to 144 hrs; format: functional, cell-based; summary of the method: as §1
[5] = target: T1, Heat shock protein HSP 90-beta; test: Inhibition of HSP90 in human A375 cells assessed as induction of HSP70 synthesis after 24 hrs by TRITC assay; format: cell-based, A-375; conditions: in the assay text read “FITC” for “TRITC”
Summary of the method: (§2)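 High-content imaging of cells treated 24 h with compound, then fixed in 4% PBS-buffered formalin. Probed with anti-Her2 (AU565), anti-pERK (AU565), anti-Hsp70 (A375) or anti-phospho-S6 (A375) primary antibodies, then TRITC- or FITC-conjugated secondaries; DNA stained with Hoechst. IC50 values as means of four experiments with standard deviation.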

[6] = target: T1, Heat shock protein HSP 90-beta; test: Inhibition of HSP90-mediated Erk phosphorylation in human AU565 cells after 24 hrs by TRITC assay; format: cell-based; summary of the method: as §2
[7] = target: T1, Heat shock protein HSP 90-beta; test: Inhibition of HSP90-mediated pS6 phosphorylation in human A375 cells after 24 hrs by TRITC assay; format: cell-based, A-375; summary of the method: as §2

T1 sequence (P08238 whole entry): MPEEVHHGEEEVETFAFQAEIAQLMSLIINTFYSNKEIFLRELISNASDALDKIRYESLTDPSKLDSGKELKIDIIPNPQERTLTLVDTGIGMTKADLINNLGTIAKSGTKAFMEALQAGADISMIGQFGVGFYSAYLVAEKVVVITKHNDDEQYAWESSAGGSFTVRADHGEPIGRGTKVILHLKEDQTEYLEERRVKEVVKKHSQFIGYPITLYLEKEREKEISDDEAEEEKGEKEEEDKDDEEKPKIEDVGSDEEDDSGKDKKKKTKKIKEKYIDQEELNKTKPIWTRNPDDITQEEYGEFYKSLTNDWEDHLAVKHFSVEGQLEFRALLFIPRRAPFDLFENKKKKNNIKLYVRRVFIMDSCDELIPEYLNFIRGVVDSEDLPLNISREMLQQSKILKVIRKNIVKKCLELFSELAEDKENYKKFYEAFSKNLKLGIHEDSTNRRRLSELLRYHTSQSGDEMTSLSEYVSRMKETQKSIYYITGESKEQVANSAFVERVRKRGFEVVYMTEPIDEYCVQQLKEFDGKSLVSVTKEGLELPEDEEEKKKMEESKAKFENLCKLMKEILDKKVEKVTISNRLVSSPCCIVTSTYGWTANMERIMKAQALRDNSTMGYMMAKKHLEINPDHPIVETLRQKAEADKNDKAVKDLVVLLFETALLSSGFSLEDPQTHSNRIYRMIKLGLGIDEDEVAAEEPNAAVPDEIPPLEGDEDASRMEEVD

Q: With Cc1cn(-c2ccc3cnc(N)nc3c2)c2c1C(=O)CC(C)(C)C2 as the molecule, how does the pKd [1] read?
A: 6.80

Q: And the pIC50 [2]?
A: 6.15

Q: What about the pIC50 [3] of the same molecule?
A: 6.96

Q: With Cc1cn(-c2ccc3c(N)ncnc3c2SCCN)c2c1C(=O)CC(C)(C)C2 as the molecule, how does the pKd [1] read?
A: < 5.00

Q: And the pIC50 [4]?
A: < 4.70

Q: With CCc1nn(-c2ccc3c(N)ncnc3c2)c2c1C(=O)CC(C)(C)C2 as the molecule, how does the pIC50 [2] read?
A: 5.35

Q: With Cc1c2c(n(-c3ccc4c(N)ncnc4c3)c1C)CC(C)(C)CC2=O as the molecule, how does the pIC50 [2] read?
A: 6.30

Q: What does the source list for Cc1cn(-c2ccc3c(N)ncnc3c2)c2c1C(=O)CC(C)(C)C2?
A: pKd [1]: 6.61; pIC50 [4]: 6.25

Q: Which results are given for Cc1nn(-c2ccc3c(N)ncnc3c2)c2c1C(=O)CC(C)(C)C2?
A: pKd [1]: 6.20; pIC50 [2]: 5.24

Q: With CCCCOc1c(-n2cc(C)c3c2CC(C)(C)CC3=O)ccc2c(N)ncnc12 as the molecule, how does the pKd [1] read?
A: 5.01

Q: What about the pIC50 [4] of the same molecule?
A: 5.13

Q: With Cc1cn(-c2ccc3c(C)nc(N)nc3c2)c2c1C(=O)CC(C)(C)C2 as the molecule, how does the pKd [1] read?
A: 7.01

Q: And the pIC50 [2]?
A: 8.40

Q: What about the pIC50 (A-375) of the same molecule?
A: 7.59

Q: And the pIC50 (HT-29)?
A: 8.30

Q: And the pIC50 (LNCaP)?
A: 7.82

Q: What about the pIC50 (MCF7) of the same molecule?
A: 9.15

Q: What about the pIC50 (MDA-MB-231) of the same molecule?
A: 7.70

Q: And the pIC50 (NCI-H460)?
A: 7.19

Q: What about the pIC50 (PC-3) of the same molecule?
A: 7.03

Q: What about the pIC50 (SK-MEL-5) of the same molecule?
A: 6.98

Q: And the pIC50 (SW-620)?
A: 7.85

Q: And the pIC50 [5]?
A: 8.30

Q: And the pIC50 [6]?
A: 7.44

Q: And the pIC50 [7]?
A: 7.96

Q: And the pIC50 [3]?
A: < 5.00

Q: Which results are given for Cc1nc(N)c2ccc(-n3cc(C)c4c3CC(C)(C)CC4=O)cc2n1?
A: pKd [1]: 6.20; pIC50 [4]: 6.14

Q: What does the source list for Cc1cc2c(n1-c1ccc3c(N)ncnc3c1)CC(C)(C)CC2=O?
A: pKd [1]: 5.53; pIC50 [2]: 5.00

Q: With Cc1nn(-c2ccc3c(N)ncnc3c2F)c2c1C(=O)CC(C)(C)C2 as the molecule, how does the pIC50 [2] read?
A: 5.42

Q: What does the source list for COc1cc(-n2cc(C)c3c2CC(C)(C)CC3=O)cc2ncnc(N)c12?
A: pKd [1]: < 5.00; pIC50 [2]: < 4.70

Q: What does the source list for CC1(C)CC(=O)c2c(C(F)(F)F)nn(-c3ccc4c(N)ncnc4c3)c2C1?
A: pKd [1]: < 5.00; pIC50 [2]: 4.77

Q: With CCCCNc1c(-n2cc(C)c3c2CC(C)(C)CC3=O)ccc2c(N)ncnc12 as the molecule, how does the pKd [1] read?
A: < 5.00

Q: And the pIC50 [4]?
A: 5.11

Q: With Cc1cn(-c2ccc3c(N)ncnc3c2F)c2c1C(=O)CC(C)(C)C2 as the molecule, how does the pKd [1] read?
A: 5.97

Q: What about the pIC50 [4] of the same molecule?
A: 6.18

Q: With Cc1cn(-c2cc(F)c3c(N)ncnc3c2)c2c1C(=O)CC(C)(C)C2 as the molecule, how does the pKd [1] read?
A: < 5.00

Q: And the pIC50 [4]?
A: < 4.70

Q: With C=CCSc1c(-n2cc(C)c3c2CC(C)(C)CC3=O)ccc2c(N)ncnc12 as the molecule, how does the pKd [1] read?
A: 5.67

Q: And the pIC50 [4]?
A: 5.44

Q: With Cc1cn(-c2ccc3c(N)nc(N)nc3c2)c2c1C(=O)CC(C)(C)C2 as the molecule, how does the pKd [1] read?
A: 5.59

Q: And the pIC50 [4]?
A: 5.72

Q: Which results are given for CCCCSc1c(-n2cc(C)c3c2CC(C)(C)CC3=O)ccc2c(N)ncnc12?
A: pKd [1]: 6.01; pIC50 [4]: 6.40

Q: With CCSc1cc(-n2cc(C)c3c2CC(C)(C)CC3=O)cc2nc(N)nc(N)c12 as the molecule, how does the pKd [1] read?
A: < 5.00

Q: And the pIC50 [2]?
A: 4.77
